Values after ≈ are worked out from the molar mass of the structure shown.
Tests used:
Assay type in all cases: functional
[1] = system: Mycolicibacterium smegmatis; assay: Antibacterial activity against Mycobacterium smegmatis SZ558 after 24 generation times
Summary of the method: (§1)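 M. smegmatis SMR5 strains with one rRNA operon on a plasmid integrated at attB, grown in LB + 0.05% Tween 80 at 37°C to visible growth, diluted to OD600 0.02, and mixed 1:1 with 2-fold antibiotic dilutions. Tested ranges were linezolid 0.125–64 μg/ml and chloramphenicol, clindamycin, valnemulin 1–512 μg/ml. Incubation ran 37°C for 24 generation times of each strain. MIC was the lowest concentration with complete visual inhibition. Parent/wild-type controls were on each plate.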

[2] = system: Mycolicibacterium smegmatis; assay: Antibacterial activity against wild type Mycobacterium smegmatis after 24 generation times; summary of the method: as §1
[3] = system: Mycolicibacterium smegmatis; assay: Antibacterial activity against Mycobacterium smegmatis harboring 23S rRNA A2058G mutant after 24 generation times; summary of the method: as §1
[4] = system: Mycolicibacterium smegmatis; assay: Antibacterial activity against Mycobacterium smegmatis harboring 23S rRNA G2032C mutant after 24 generation times; summary of the method: as §1
[5] = system: Mycolicibacterium smegmatis; assay: Antibacterial activity against Mycobacterium smegmatis harboring 23S rRNA A2453U mutant after 24 generation times; summary of the method: as §1
[6] = system: Mycolicibacterium smegmatis; assay: Antibacterial activity against Mycobacterium smegmatis harboring 23S rRNA C2499U mutant after 24 generation times; summary of the method: as §1
[7] = system: Mycolicibacterium smegmatis; assay: Antibacterial activity against Mycobacterium smegmatis harboring 23S rRNA A2503G mutant after 24 generation times; summary of the method: as §1
[8] = system: Mycolicibacterium smegmatis; assay: Antibacterial activity against Mycobacterium smegmatis harboring 23S rRNA G2505A mutant after 24 generation times; summary of the method: as §1
[9] = system: Mycolicibacterium smegmatis; assay: Antibacterial activity against Mycobacterium smegmatis harboring 23S rRNA C2571G mutant after 24 generation times; summary of the method: as §1
[10] = system: Mycolicibacterium smegmatis; assay: Antibacterial activity against Mycobacterium smegmatis harboring 23S rRNA G2576U mutant after 24 generation times; summary of the method: as §1
[11] = system: Mycolicibacterium smegmatis; assay: Antibacterial activity against Mycobacterium smegmatis harboring 23S rRNA C2612A mutant after 24 generation times; summary of the method: as §1
[12] = system: Mycolicibacterium smegmatis; assay: Antibacterial activity against Mycobacterium smegmatis harboring 23S rRNA C2499A2 mutant after 24 generation times; summary of the method: as §1
[13] = system: Mycolicibacterium smegmatis; assay: Antibacterial activity against Mycobacterium smegmatis harboring 23S rRNA G2032A, C2499A mutant after 24 generation times; summary of the method: as §1
[14] = system: Mycolicibacterium smegmatis; assay: Antibacterial activity against Mycobacterium smegmatis harboring 23S rRNA G2032A mutant after 24 generation times; summary of the method: as §1
[15] = system: Mycolicibacterium smegmatis; assay: Antibacterial activity against Mycobacterium smegmatis harboring 23S rRNA G2032A, U2504G mutant after 24 generation times; summary of the method: as §1
[16] = system: Mycolicibacterium smegmatis; assay: Antibacterial activity against Mycobacterium smegmatis harboring 23S rRNA U2504G mutant after 24 generation times; summary of the method: as §1
[17] = system: Mycolicibacterium smegmatis; assay: Antibacterial activity against Mycobacterium smegmatis harboring 23S rRNA C2055A, U2504G mutant after 24 generation times; summary of the method: as §1
[18] = system: Mycolicibacterium smegmatis; assay: Antibacterial activity against Mycobacterium smegmatis harboring 23S rRNA C2055A mutant after 24 generation times; summary of the method: as §1
[19] = system: Mycolicibacterium smegmatis; assay: Antibacterial activity against Mycobacterium smegmatis harboring 23S rRNA C2055A, A2572U mutant after 24 generation times; summary of the method: as §1
[20] = system: Mycolicibacterium smegmatis; assay: Antibacterial activity against Mycobacterium smegmatis harboring 23S rRNA A2572U1 mutant after 24 generation times; summary of the method: as §1

| Structure (SMILES) | MIC [1] | MIC [2] | MIC [3] | MIC [4] | MIC [5] | MIC [6] | MIC [7] | MIC [8] | MIC [9] | MIC [10] | MIC [11] | MIC [12] | MIC [13] | MIC [14] | MIC [15] | MIC [16] | MIC [17] | MIC [18] | MIC [19] | MIC [20] |
| --- | --- | --- | --- | --- | --- | --- | --- | --- | --- | --- | --- | --- | --- | --- | --- | --- | --- | --- | --- | --- |
| O=C(N[C@H](CO)[C@H](O)c1ccc([N+](=O)[O-])cc1)C(Cl)Cl [CHLORAMPHENICOL] | 32 µg/mL (≈ 99 µM) | 32 µg/mL (≈ 99 µM) | 32 µg/mL (≈ 99 µM) | 32 µg/mL (≈ 99 µM) | 32 µg/mL (≈ 99 µM) | 32 µg/mL (≈ 99 µM) | 128 µg/mL (≈ 396 µM) | 128 µg/mL (≈ 396 µM) | 32 µg/mL (≈ 99 µM) | 256 µg/mL (≈ 792 µM) | 64 µg/mL (≈ 198 µM) | 32 µg/mL (≈ 99 µM) | 64 µg/mL (≈ 198 µM) | 32 µg/mL (≈ 99 µM) | 256 µg/mL (≈ 792 µM) | 512 µg/mL (≈ 1580 µM) | 128 µg/mL (≈ 396 µM) | 32 µg/mL (≈ 99 µM) | 64 µg/mL (≈ 198 µM) | 8 µg/mL (≈ 24.8 µM) |
| CCC[C@@H]1C[C@@H](C(=O)N[C@@H]([C@H]2O[C@H](SC)[C@H](O)[C@@H](O)[C@H]2O)[C@H](C)Cl)N(C)C1 [CLINDAMYCIN] | 16 µg/mL (≈ 37.6 µM) | 16 µg/mL (≈ 37.6 µM) | > 1030 µg/mL | 128 µg/mL (≈ 301 µM) | 32 µg/mL (≈ 75.3 µM) | 16 µg/mL (≈ 37.6 µM) | 8 µg/mL (≈ 18.8 µM) | 16 µg/mL (≈ 37.6 µM) | 16 µg/mL (≈ 37.6 µM) | 64 µg/mL (≈ 151 µM) | 16 µg/mL (≈ 37.6 µM) | 16 µg/mL (≈ 37.6 µM) | 16 µg/mL (≈ 37.6 µM) | 32 µg/mL (≈ 75.3 µM) | 16 µg/mL (≈ 37.6 µM) | 16 µg/mL (≈ 37.6 µM) | 16 µg/mL (≈ 37.6 µM) | 32 µg/mL (≈ 75.3 µM) | 512 µg/mL (≈ 1200 µM) | 16 µg/mL (≈ 37.6 µM) |
| CC(=O)NC[C@H]1CN(c2ccc(N3CCOCC3)c(F)c2)C(=O)O1 [LINEZOLID] | 2 µg/mL (≈ 5.93 µM) | 2 µg/mL (≈ 5.93 µM) | 2 µg/mL (≈ 5.93 µM) | 4 µg/mL (≈ 11.9 µM) | 4 µg/mL (≈ 11.9 µM) | 2 µg/mL (≈ 5.93 µM) | 8 µg/mL (≈ 23.7 µM) | 16 µg/mL (≈ 47.4 µM) | 4 µg/mL (≈ 11.9 µM) | 64 µg/mL (≈ 190 µM) | 4 µg/mL (≈ 11.9 µM) | 2 µg/mL (≈ 5.93 µM) | 8 µg/mL (≈ 23.7 µM) | 2 µg/mL (≈ 5.93 µM) | 64 µg/mL (≈ 190 µM) | 8 µg/mL (≈ 23.7 µM) | 32 µg/mL (≈ 94.9 µM) | 0.5 µg/mL (≈ 1.48 µM) | 64 µg/mL (≈ 190 µM) | 4 µg/mL (≈ 11.9 µM) |
| C=C[C@]1(C)C[C@@H](OC(=O)CSC(C)(C)CNC(=O)[C@H](N)C(C)C)[C@]2(C)[C@H](C)CC[C@]3(CCC(=O)[C@H]32)[C@@H](C)[C@@H]1O [VALNEMULIN] | 32 µg/mL (≈ 56.7 µM) | 32 µg/mL (≈ 56.7 µM) | 64 µg/mL (≈ 113 µM) | 128 µg/mL (≈ 227 µM) | 64 µg/mL (≈ 113 µM) | 32 µg/mL (≈ 56.7 µM) | 32 µg/mL (≈ 56.7 µM) | 32 µg/mL (≈ 56.7 µM) | 32 µg/mL (≈ 56.7 µM) | 32 µg/mL (≈ 56.7 µM) | 32 µg/mL (≈ 56.7 µM) | 64 µg/mL (≈ 113 µM) | 128 µg/mL (≈ 227 µM) | 128 µg/mL (≈ 227 µM) | 128 µg/mL (≈ 227 µM) | 64 µg/mL (≈ 113 µM) | 64 µg/mL (≈ 113 µM) | 64 µg/mL (≈ 113 µM) | 128 µg/mL (≈ 227 µM) | 128 µg/mL (≈ 227 µM) |

Source: ChEMBL document CHEMBL1687780, “Mutations in 23S rRNA at the peptidyl transferase center and their relationship to linezolid binding and cross-resistance” (2010)
